Experimental findings from ChEMBL document CHEMBL3259564, “Synthesis and evaluation of immunostimulant plasmalogen lysophosphatidylethanolamine and analogues for natural killer T cells” (Bioorg Med Chem, 2014) are described below.

The source made the active and inactive calls. The rule behind the calls is not given here.

One assay has as its system 2H4. The assay can be described thus: Immunostimulatory activity in mouse NKT hybridoma 2H4 cells assessed as IL-2 production at 100 ng/ml after 24 hrs by plate-bound mCD1d presenting assay. It is filed as functional, cell-based. The method, boiled down: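 Plates were coated with mouse CD1d protein overnight at 4 °C, PBS-washed and blocked with PBS/10% FCS for 1 h. Compound at 100 ng/mL was loaded for 24 h at 37 °C, then washed off. 2H4 NKT hybridoma cells were added, and IL-2 was measured by ELISA after 24 h. Data are mean ± SD of three independent experiments, with Student's t test against vehicle.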
In the case of `CCCCCCCC/C=C\CCCCCCCC(=O)OC[C@@H](O)COP(=O)(O)OCCN`, the outcome was Active.
`CCCCC/C=C\C/C=C\CCCCCCCC/C=C\OC[C@@H](O)COP(=O)(O)OCCN`: the result was Active.
The same measure, in the same setting: under `CCCCC/C=C\C/C=C\CCCCCCCCC#COC[C@@H](O)COP(=O)(O)OCCN` stands “Active”.
The same measure, in the same setting: the entry for `CCCCCCCC/C=C\CCCCCCCCC#COC[C@@H](O)COP(=O)(O)OCCN` is “Active”; for `CCCCCCCC/C=C\CCCCCCCCCCCCOC[C@@H](O)COP(=O)(O)OCCN` it is “Active”.

The species entered for another assay is Mus musculus. The assay can be described thus: Immunostimulatory activity in C57BL/6 mouse splenocytes assessed as IL-4 production at 100 ng/ml after 72 hrs by ELISA. It is filed as functional, cell-based. The method, boiled down:
(§1)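 C57BL/6 mouse splenocytes were cultured for 72 h with compound at 100 ng/mL or DMSO vehicle in RPMI1640 with 10% FCS, humidified 5% CO2. IFN-γ and IL-4 in the supernatants were measured by ELISA. Assays were run in triplicate and reported as mean ± SD.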
On the technique in general: In an ELISA, binding on a coated surface is turned into a signal by an enzyme label.
Turning to `CCCCCCCC/C=C\CCCCCCCC(=O)OC[C@@H](O)COP(=O)(O)OCCN`, the result was Active.
Regarding `CCCCCCCC/C=C\CCCCCCCCC#COC[C@@H](O)COP(=O)(O)OCCN`, the outcome was Active.
Take `CCCCCCCC/C=C\CCCCCCCCCCCCOC[C@@H](O)COP(=O)(O)OCCN`: the result was Active.
As for `CCCCCCCCCCCCCC/C=C\OC[C@@H](O)COP(=O)(O)OCCN`, the outcome was Active.

For another assay, the species on record is Mus musculus. The assay can be described thus: Immunostimulatory activity in C57BL/6 mouse splenocytes assessed as IFN-gamma production at 100 ng/ml after 72 hrs by ELISA. It counts as functional, cell-based. Put shortly: as §1
With `CCCCCCCC/C=C\CCCCCCCC(=O)OC[C@@H](O)COP(=O)(O)OCCN`, the outcome was Active.
On the same count and under the same terms, the entry for `CCCCC/C=C\C/C=C\CCCCCCCC/C=C\OC[C@@H](O)COP(=O)(O)OCCN` is “Active”; for `CCCCC/C=C\C/C=C\CCCCCCCCC#COC[C@@H](O)COP(=O)(O)OCCN` it is “Active”; for `CCCCCCCC/C=C\CCCCCCCCC#COC[C@@H](O)COP(=O)(O)OCCN` it is “Active”.
On the same count and under the same terms, under `CCCCCCCC/C=C\CCCCCCCCCCCCOC[C@@H](O)COP(=O)(O)OCCN` stands “Active”.
In the case of `CCCCCCCCCCCCCC/C=C\OC[C@@H](O)COP(=O)(O)OCCN`, the outcome was Active.

The next assay relates to Mus musculus. The assay is described as follows: In vivo immunostimulatory activity in C57BL/6 mouse assessed as increase in serum IL-4 level at 1 ug, ip after 2 to 24 hrs by ELISA. It is filed as functional, organism-based. Put shortly: (§2)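 C57BL/6 mice were given compound by intraperitoneal injection. Serum IFN-γ and IL-4 were measured at 2 h and at a later time point. Data are mean ± SD.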
Consider `CCCCCCCC/C=C\CCCCCCCC(=O)OC[C@@H](O)COP(=O)(O)OCCN`, for which the outcome was Active.
`CCCCC/C=C\C/C=C\CCCCCCCC/C=C\OC[C@@H](O)COP(=O)(O)OCCN`: the result was Active.
On the same count and under the same terms, under `CCCCC/C=C\C/C=C\CCCCCCCCC#COC[C@@H](O)COP(=O)(O)OCCN` stands “Active”.
On the same count and under the same terms, the entry for `CCCCCCCC/C=C\CCCCCCCCC#COC[C@@H](O)COP(=O)(O)OCCN` is “Active”; for `CCCCCCCC/C=C\CCCCCCCCCCCCOC[C@@H](O)COP(=O)(O)OCCN` it is “Active”.
In the case of `CCCCCCCCCCCCCC/C=C\OC[C@@H](O)COP(=O)(O)OCCN`, the outcome was Active.

The test system of a further assay is Mus musculus. The assay can be described thus: In vivo immunostimulatory activity in C57BL/6 mouse assessed as increase in serum IFN-gamma level at 1 ug, ip after 2 hrs by ELISA. It is filed as functional, organism-based. Put shortly:
as §2
Take `CCCCCCCC/C=C\CCCCCCCC(=O)OC[C@@H](O)COP(=O)(O)OCCN`: the result was Active.
Same read-out and setting: the entry for `CCCCC/C=C\C/C=C\CCCCCCCC/C=C\OC[C@@H](O)COP(=O)(O)OCCN` is “Active”; for `CCCCC/C=C\C/C=C\CCCCCCCCC#COC[C@@H](O)COP(=O)(O)OCCN` it is “Active”.
The same measure, in the same setting: the entry for `CCCCCCCC/C=C\CCCCCCCCC#COC[C@@H](O)COP(=O)(O)OCCN` is “Active”; for `CCCCCCCC/C=C\CCCCCCCCCCCCOC[C@@H](O)COP(=O)(O)OCCN` it is “Active”; for `CCCCCCCCCCCCCC/C=C\OC[C@@H](O)COP(=O)(O)OCCN` it is “Active”.

Another assay is filed under the species Mus musculus. The assay is described as follows: Immunostimulatory activity in C57BL/6 mouse splenocytes assessed as IL-4/IFN-gamma ratio at 100 ng/ml after 72 hrs by ELISA. It counts as functional, cell-based. The method, boiled down: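 Whole C57BL/6 splenocytes were given compound at 100 ng/mL or DMSO for 72 h in RPMI1640 with 10% FCS. Supernatant IL-4 and IFN-γ were measured by ELISA. The IL-4/IFN-γ ratio was normalized to the DMSO control. Triplicate, mean ± SD.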
As to `CCCCCCCC/C=C\CCCCCCCC(=O)OC[C@@H](O)COP(=O)(O)OCCN`, the result was Active.
Same read-out and setting: under `CCCCC/C=C\C/C=C\CCCCCCCC/C=C\OC[C@@H](O)COP(=O)(O)OCCN` stands “Active”; under `CCCCC/C=C\C/C=C\CCCCCCCCC#COC[C@@H](O)COP(=O)(O)OCCN`, “Active”; under `CCCCCCCC/C=C\CCCCCCCCC#COC[C@@H](O)COP(=O)(O)OCCN`, “Active”.
On the same count and under the same terms, under `CCCCCCCC/C=C\CCCCCCCCCCCCOC[C@@H](O)COP(=O)(O)OCCN` stands “Active”; under `CCCCCCCCCCCCCC/C=C\OC[C@@H](O)COP(=O)(O)OCCN`, “Active”.

A further assay deals with Mus musculus. The assay can be described thus: In vivo immunostimulatory activity in C57BL/6 mouse assessed as increase in serum IFN-gamma level at 1 ug, ip after 24 hrs by ELISA. It is filed as functional, organism-based. Put shortly:
as §2
In the case of `CCCCCCCC/C=C\CCCCCCCC(=O)OC[C@@H](O)COP(=O)(O)OCCN`, the result was inactive.
On to `CCCCC/C=C\C/C=C\CCCCCCCC/C=C\OC[C@@H](O)COP(=O)(O)OCCN`, for which the result was inactive.
Take `CCCCC/C=C\C/C=C\CCCCCCCCC#COC[C@@H](O)COP(=O)(O)OCCN`: the result was inactive.
On to `CCCCCCCC/C=C\CCCCCCCCC#COC[C@@H](O)COP(=O)(O)OCCN`, for which the outcome was inactive.
On the same count and under the same terms, the entry for `CCCCCCCC/C=C\CCCCCCCCCCCCOC[C@@H](O)COP(=O)(O)OCCN` is “inactive”.
